The target of assay [1] is AT1R. The following applies: read-out: AT1R Kd; cited from earlier work.
For assay [2], the target named is T1, human BCKDK (Homo sapiens, UniProt O14874). Briefly: BCKDK biochemical assay. The settings on record: for maximum BCKDK inhibition in the biochemical assay: plateau of inhibition curve. The gist of the method:
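BCKDK freed of MBP tag by TEV cleavage. 11-point half-log test compound series (final 300 μM to 3 nM, 1% DMSO), in duplicate. Reaction started with 50 nM lipoylated fusion substrate plus 15 or 200 μM ATP; 90 min at RT. EDTA stop; Eu-anti-His/anti-pE1/ULight TR-FRET read at 665 nm. IC50 from four-parameter logistic fit.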

For assay [3], the system named is BCKD–BCKDK complex purified from rat liver. The settings on record: read-out: in vitro IC50 to inhibit the BCKD–BCKDK complex, 500 μM ATP; cited from earlier work.
The target of assay [4] is BCKDK. The following applies: read-out: Ki as ATP competitive inhibitor of BCKDK; cited from earlier work.
Assay [5] addresses PDK4 (Homo sapiens, UniProt Q16654). Nature of the assay: PDK4 biochemical assay. The gist of the method:
(§1)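 Kinetic fluorescence assay (ex 360/em 485 nm) at 30 °C for 240 min using N-terminal GST-tagged kinase at 10 nM. PDK1 (aa 1–436): 6.0 μM ATP, 15 μM AQT0895. PDK4 (aa 1–411): 97 μM ATP, AQT0872. Eleven threefold dilutions (100 μM–1.7 nM final, 2% DMSO), run in duplicate, with a 30 min preincubation before enzyme. No-enzyme background subtracted. IC50 by four-parameter fit of initial rates.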

For assay [6], the target named is T1, human BCKDK. Type of assay: binding. The gist of the method:
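BCKDK biotinylated with BirA during TEV cleavage, then immobilized. At least six twofold dilutions injected at 30 μl/min: 120 s association, ≥300 s dissociation. Double reference subtraction using blank injections. For competition, the same series was run with 20 μM radicicol or 20 μM BT2 in running buffer; reduced signal was read as shared site.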

The target in assay [7] is PDK1 (Homo sapiens, UniProt Q15118). Nature of the assay: PDK1 biochemical assay. An outline of the steps: as §1
[8] abbreviates: Biochemical IC50, ATP concentration of 15 μM.
Setting [9] is: Biochemical IC50 at 200 μM ATP, 200 μM ATP.

Where two headings read alike, the source gives them in different places.

Chain of PDK1 (Q15118 29-436): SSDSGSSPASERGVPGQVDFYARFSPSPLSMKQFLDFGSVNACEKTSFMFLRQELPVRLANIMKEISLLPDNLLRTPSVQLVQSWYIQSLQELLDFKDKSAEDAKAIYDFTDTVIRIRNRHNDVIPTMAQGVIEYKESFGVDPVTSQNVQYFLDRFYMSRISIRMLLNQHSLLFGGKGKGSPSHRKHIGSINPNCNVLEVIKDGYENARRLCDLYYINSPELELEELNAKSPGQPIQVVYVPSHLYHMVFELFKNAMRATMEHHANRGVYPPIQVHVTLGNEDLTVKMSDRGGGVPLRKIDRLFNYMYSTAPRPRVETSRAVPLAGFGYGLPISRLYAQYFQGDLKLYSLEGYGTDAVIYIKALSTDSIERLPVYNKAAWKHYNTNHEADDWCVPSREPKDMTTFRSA
Chain of PDK4 (Q16654 whole entry, the tested form may be a part): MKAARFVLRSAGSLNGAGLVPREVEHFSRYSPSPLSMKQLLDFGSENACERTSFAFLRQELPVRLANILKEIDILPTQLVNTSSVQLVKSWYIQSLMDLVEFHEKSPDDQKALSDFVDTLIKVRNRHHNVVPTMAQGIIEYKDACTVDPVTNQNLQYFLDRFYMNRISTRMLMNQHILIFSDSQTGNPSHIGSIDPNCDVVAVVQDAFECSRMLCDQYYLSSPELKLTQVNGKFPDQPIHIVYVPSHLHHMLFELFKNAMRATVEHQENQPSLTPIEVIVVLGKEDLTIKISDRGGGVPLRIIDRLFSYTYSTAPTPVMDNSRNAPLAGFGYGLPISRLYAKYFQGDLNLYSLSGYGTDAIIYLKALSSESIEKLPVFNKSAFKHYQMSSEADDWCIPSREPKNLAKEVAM

Broadly, the Kd is the equilibrium constant for the complex coming apart. Usually IC50 stands for the concentration that gives 50% inhibition. On to `CCCc1nc(C(C)(C)O)c(C(=O)O)n1Cc1ccc(-c2ccccc2-c2nnn[nH]2)cc1` [olmesartan acid], for which, in assay [1], the Kd was 6.9 nM. For the same molecule, the IC50 in assay [2] (read-out: In vitro IC50, Supplementary Table 1, BDK inhibition) is 43.7 µM.
By Km is commonly meant the substrate concentration at which the rate is half of its maximum. In the case of `Nc1ncnc2c1ncn2[C@@H]1O[C@H](COP(=O)(O)OP(=O)(O)OP(=O)(O)O)[C@@H](O)[C@H]1O` [ATP], the Km in assay [2] (read-out: Km of ATP, determined in the biochemical assay format) came out at 13.6 ± 0.32 µM.
`CCC1CN(Cc2ccc(-c3ccccc3-c3nnn[nH]3)cc2)c2ncccc2O1` (centres unmarked) [compound 1∗, 4-((2'-(1H-tetrazol-5-yl)-[1,1′-biphenyl]-4-yl)methyl)-2-ethyl-3,4-dihydro-2H-pyrido[3,2-b][1,4]oxazine] returned an IC50 in assay [2] (in vitro biochemical activity) of 0.032 ± 2e-05 µM.
`Cc1ccc(-c2ccccc2-c2nnn[nH]2)cc1` [fragment 2, 5-(4′-methyl-[1,1′-biphenyl]-2-yl)-1H-tetrazole]: the IC50 in assay [2] (setting [8]) was determined as 37.3 ± 7.1 µM; in assay [2] (setting [9]) it was 38.7 ± 3.7 µM.
What is called Ki is the equilibrium dissociation constant of an inhibitor or competing ligand from its target. On to `CCCCC(=O)N(Cc1ccc(-c2ccccc2-c2nnn[nH]2)cc1)[C@H](C(=O)O)C(C)C` [valsartan], for which the IC50 in assay [2] (setting [8]) was 1.7 ± 1.9 µM; in assay [2] (setting [9]), 7.7 ± 4.4 µM; in assay [3], 37.3 µM; in assay [5], 78 µM. Further, in assay [2], the “maximum BCKDK inhibition in the biochemical assay” value (from here on “maximum BCKDK inhibition”) stood at 100%. Further, the Ki in assay [4] was 1360 nM.
With `COc1ccc(-c2nnn[nH]2)cc1` [fragment 1, 5-(4-methoxyphenyl)-1H-tetrazole], the results for the IC50 in assay [2] (setting [8]) and in assay [2] (setting [9]) were 205 ± 51 µM and 232 ± 28 µM, respectively.
With `C[C@@H]1C[C@H]2O[C@@H]2/C=C\C=C\C(=O)Cc2c(Cl)c(O)cc(O)c2C(=O)O1` [radicicol], the results for the IC50 in assay [2] (setting [8]) and in assay [2] (setting [9]) were 25 ± 3.8 µM and 110 ± 21 µM, respectively. In assay [2], the “maximum BCKDK inhibition” value was determined as 100%. In assay [6], this molecule yielded a Kd of 1470 nM.
In the case of `CCC1CN(Cc2ccc(-c3ccccc3-c3nnn[nH]3)cc2)c2ncccc2O1` (racemic) [racemic, 4-((2'-(1H-tetrazol-5-yl)-[1,1′-biphenyl]-4-yl)methyl)-2-ethyl-3,4-dihydro-2H-pyrido[3,2-b][1,4]oxazine], in assay [2] (in vitro biochemical activity), the IC50 worked out at 0.011 ± 0.0025 µM.
For the molecule `O=C(O)c1sc2cc(Cl)ccc2c1Cl` [BT2, 3,6-dichlorobenzo[b]thiophene-2-carboxylic acid], the IC50 in assay [2] (setting [8]) worked out at 0.96 ± 0.33 µM; in assay [2] (setting [9]), 0.9 ± 0.37 µM; in assay [7], 79 µM. In assay [2], the “maximum BCKDK inhibition” value is around 75%.
Take `CCC1CN(Cc2ccc(-c3ccccc3-c3nnn[nH]3)cc2)c2ncccc2O1` (centres unmarked) [compound 1, 4-((2'-(1H-tetrazol-5-yl)-[1,1′-biphenyl]-4-yl)methyl)-2-ethyl-3,4-dihydro-2H-pyrido[3,2-b][1,4]oxazine]: the IC50 in assay [2] (setting [8]) amounted to 0.0069 ± 0.0025 µM; in assay [2] (setting [9]) it was 0.021 ± 0.006 µM. Further, in assay [2], the “maximum BCKDK inhibition” value is on record as 100%.
